According to PMC5652008 (EBioMedicine, 2017):
Marks after values point to notes of the source that are not given here. Blank lines part the entries; values can stand above or below the molecule they belong to. Square brackets hold non-standard residues; d marks the D form. Peptide text beside a SMILES is read from it. * marks the point of attachment. Succinyl(4-O-cholesteryl) = CC(C)CCC[C@@H](C)[C@H]1CC[C@H]2[C@@H]3CC=C4C[C@@H](OC(=O)CCC(=O)*)CC[C@]4(C)[C@H]3CC[C@]12C; Sta = CC(C)C[C@H](N)[C@@H](O)CC(=O)O; Palmitoyl = CCCCCCCCCCCCCCCC(=O)*

Experiments:
[1] = target: T1, BACE1 (Homo sapiens, UniProt P56817); test: Cell-based Aβ lowering IC50 assay; conditions: for Aβ40 production inhibition in HEK293 APP cells: 16 h / overnight incubation
T1 sequence (P56817 46-501): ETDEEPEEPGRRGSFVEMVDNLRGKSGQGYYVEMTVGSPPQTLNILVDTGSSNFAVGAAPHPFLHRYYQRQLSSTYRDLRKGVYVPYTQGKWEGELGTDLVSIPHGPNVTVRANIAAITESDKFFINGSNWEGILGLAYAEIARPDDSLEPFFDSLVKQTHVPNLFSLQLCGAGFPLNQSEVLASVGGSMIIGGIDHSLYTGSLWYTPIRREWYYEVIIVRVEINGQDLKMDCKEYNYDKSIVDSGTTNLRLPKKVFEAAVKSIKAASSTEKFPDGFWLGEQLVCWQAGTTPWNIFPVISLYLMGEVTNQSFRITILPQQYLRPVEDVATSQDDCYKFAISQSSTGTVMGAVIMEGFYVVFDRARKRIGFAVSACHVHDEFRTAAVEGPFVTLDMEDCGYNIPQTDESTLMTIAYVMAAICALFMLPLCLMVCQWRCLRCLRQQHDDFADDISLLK
Outline: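 Test compounds, free or Brain Shuttle-coupled, added in serial dilutions to HEK293 cells stably expressing wild-type human APP695, grown in Iscove's medium with 10% FBS to ~80% confluency. Construct dilution buffers served as control. Overnight at 37 °C, 5% CO2. Supernatant Aβ40 read by AlphaLISA: acceptor beads 1 h, then streptavidin donor beads 30 min, both at RT; emission at 615 nm. Compared with vehicle-treated cells; mean ± SEM.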

[2] = Thermodynamic; format: physicochemical; conditions: phosphate buffer
Outline: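 Equilibrium solubility measured in 0.05 M phosphate buffer, pH 6.5.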

[3] = target: T1, BACE1; test: SPR binding assay on immobilized BACE1
Outline: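 SPR at 18 °C in the immobilization buffer. Peptide titrations used 2-fold dilution steps, run either as single-cycle kinetics (5 concentrations) or multi-cycle kinetics (10 concentrations). Two protein surfaces and an activated/deactivated CM5 reference surface were measured in parallel on one sensor.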

[4] = system: Aβ production in human stem-cell derived neurons; test: Human neural stem cell-based Aβ40 inhibition assay; conditions: 48 h incubation
Outline: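 Neurons differentiated from SB-AD3 human iPSCs (healthy adult donor fibroblasts) via embryoid bodies and dual SMAD inhibition. Doses 0.128–10,000 nM (three independent differentiations) or 0.001024–80 nM (one differentiation), two technical replicates per dose. Vehicle was histidine/NaCl/1.3 mM hydroxypropyl-β-cyclodextrin for peptides and DMSO for small molecules. Aβ40 read by AlphaLISA at 615 nm, compared with vehicle-treated cells; means ± SEM.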

[5] = system: plasma Aβ; test: Plasma Aβ40 after single i.v. dose in mice; format: in vivo, C57BL/6 J mice; conditions: 5 h post dose
Outline: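 Nine-week-old female mice received one i.v. injection of test compound at 0.003–3 mg/kg, with the buffer alone as vehicle control; three animals per group. Under anaesthesia, blood was collected into EDTA tubes, spun 8 min at 1600 × g, and plasma diluted 1:10 in 0.2% diethanolamine before solid-phase extraction.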

[6] = pH 6.5, Solubility pH 6.5, Table 1, phosphate buffer 0.05 M

Molecule: CC(C)C[C@H](NC(=O)[C@H](CC(N)=O)NC(=O)[C@@H](NC(=O)[C@@H](N)CCC(=O)O)C(C)C)[C@@H](O)CC(=O)N[C@H](C(=O)N[C@@H](C)C(=O)N[C@@H](CCC(=O)O)C(=O)N1CCC[C@@H]1C(=O)N[C@@H](CCCCN)C(N)=O)C(C)C [Pep#2, Glu-Val-Asn-Sta-Val-Ala-Glu-DPro-Lys-NH2] (H-EVN[Sta]VAE[dP]K-NH2; N-terminus assumed)
IC50 [1]: > 40000 nM

Molecule: CC(C)CCC[C@@H](C)[C@H]1CC[C@H]2[C@@H]3CC=C4C[C@@H](OC(=O)CCC(=O)NCCCC[C@H](NC(=O)[C@H]5CCCN5C(=O)[C@H](CCC(=O)O)NC(=O)[C@H](C)NC(=O)[C@@H](NC(=O)C[C@H](O)[C@H](CC(C)C)NC(=O)[C@H](CC(N)=O)NC(=O)[C@@H](NC(=O)[C@@H](N)CCC(=O)O)C(C)C)C(C)C)C(N)=O)CC[C@]4(C)[C@H]3CC[C@]12C [Pep#3, Glu-Val-Asn-Sta-Val-Ala-Glu-DPro-Lys(ε-Chol'ester’)-NH2] (H-EVN[Sta]VAE[dP]K(Succinyl(4-O-cholesteryl))-NH2; N-terminus assumed)
solubility thermodynamic ([2]; pH 6.5): > 3000 µg/mL
IC50 [1]: 0.4 nM

Molecule: CCCCCCCCCCCCCCCC(=O)NCCCC[C@H](NC(=O)[C@H]1CCCN1C(=O)[C@H](CCC(=O)O)NC(=O)[C@H](C)NC(=O)[C@@H](NC(=O)C[C@H](O)[C@H](CC(C)C)NC(=O)[C@H](CC(N)=O)NC(=O)[C@@H](NC(=O)[C@@H](N)CCC(=O)O)C(C)C)C(C)C)C(N)=O [Pep#4, Glu-Val-Asn-Sta-Val-Ala-Glu-DPro-Lys(ε-Palmitoyl)-NH2] (H-EVN[Sta]VAE[dP]K(Palmitoyl)-NH2; N-terminus assumed)
solubility thermodynamic ([2]; pH 6.5): < 1 µg/mL
IC50 [1]: 6 nM

Molecule: CC[C@H](C)[C@H](NC(=O)[C@H](Cc1ccccc1)NC(=O)[C@H](Cc1ccc(O)cc1)NC(=O)[C@@H]1CCCN1C(=O)[C@@H](N)Cc1ccc(O)cc1)C(=O)N1CCC[C@H]1C(=O)N[C@@H](C)C(=O)NCC(=O)N[C@H](CCCCN)C(=O)NCC(=O)N[C@@H](CCC(=O)O)C(=O)N[C@H](C(=O)N[C@@H](CC(N)=O)C(=O)N[C@@H](CC(C)C)[C@@H](O)CC(=O)N[C@H](C(=O)N[C@@H](C)C(=O)N[C@@H](CCC(=O)O)C(=O)N1CCC[C@@H]1C(=O)N[C@@H](CCCCNC(=O)CCC(=O)O[C@H]1CC[C@@]2(C)C(=CC[C@H]3[C@@H]4CC[C@H]([C@H](C)CCCC(C)C)[C@@]4(C)CC[C@@H]32)C1)C(N)=O)C(C)C)C(C)C [Pep#10, Tyr-Pro-Tyr-Phe-Ile-Pro-Ala-Gly-DLys-Gly-Glu-Val-Asn-Sta-Val-Ala-Glu-DPro-Lys(Chol'ester’)-NH2] (H-YPYFIPAG[dK]GEVN[Sta]VAE[dP]K(Succinyl(4-O-cholesteryl))-NH2; N-terminus assumed)
solubility thermodynamic ([2]; pH 6.5): > 2450 µg/mL

Molecule: Ac-YPYFLPISAK-NH2 [Pep#6, Ac-Tyr-Pro-Tyr-Phe-Leu-Pro-Ile-Ser-Ala-Lys-NH2, reference compound]
IC50 [1]: > 40000 nM

Second part, led by results:

IC50 [1]: > 40000 nM
Molecule: CC[C@H](C)[C@H](NC(=O)[C@H](Cc1ccccc1)NC(=O)[C@H](Cc1ccc(O)cc1)NC(=O)[C@@H]1CCCN1C(=O)[C@H](Cc1ccc(O)cc1)NC(C)=O)C(=O)N1CCC[C@H]1C(=O)N[C@@H](CC(C)C)C(N)=O [Pep#5, Ac-Tyr-Pro-Tyr-Phe-Ile-Pro-Leu-NH2]

solubility thermodynamic [2, 6]: < 1 µg/mL
Molecule: CC[C@H](C)[C@H](NC(=O)[C@H](Cc1ccccc1)NC(=O)[C@H](Cc1ccc(O)cc1)NC(=O)[C@@H]1CCCN1C(=O)[C@@H](N)Cc1ccc(O)cc1)C(=O)N1CCC[C@H]1C(=O)N[C@@H](CC(C)C)C(=O)NCC(=O)NCC(=O)NCC(=O)N[C@@H](CCC(=O)O)C(=O)N[C@H](C(=O)N[C@@H](CC(N)=O)C(=O)N[C@@H](CC(C)C)[C@@H](O)CC(=O)N[C@H](C(=O)N[C@@H](C)C(=O)N[C@@H](CCC(=O)O)C(=O)N1CCC[C@@H]1C(=O)N[C@@H](CCCCNC(=O)CCC(=O)O[C@H]1CC[C@@]2(C)C(=CC[C@H]3[C@@H]4CC[C@H]([C@H](C)CCCC(C)C)[C@@]4(C)CC[C@@H]32)C1)C(N)=O)C(C)C)C(C)C [Pep#7, Tyr-Pro-Tyr-Phe-Ile-Pro-Leu-Gly-Gly-Gly-Glu-Val-Asn-Sta-Val-Ala-Glu-DPro-Lys(Chol'ester’)-NH2]

solubility thermodynamic [2, 6]: > 718 µg/mL
Molecule: CC[C@H](C)[C@H](NC(=O)[C@H](Cc1ccccc1)NC(=O)[C@H](Cc1ccc(O)cc1)NC(=O)[C@@H]1CCCN1C(=O)[C@@H](N)Cc1ccc(O)cc1)C(=O)N1CCC[C@H]1C(=O)N[C@H](CCCCN)C(=O)NCC(=O)N[C@H](CCCCN)C(=O)NCC(=O)N[C@@H](CCC(=O)O)C(=O)N[C@H](C(=O)N[C@@H](CC(N)=O)C(=O)N[C@@H](CC(C)C)[C@@H](O)CC(=O)N[C@H](C(=O)N[C@@H](C)C(=O)N[C@@H](CCC(=O)O)C(=O)N1CCC[C@@H]1C(=O)N[C@@H](CCCCNC(=O)CCC(=O)O[C@H]1CC[C@@]2(C)C(=CC[C@H]3[C@@H]4CC[C@H]([C@H](C)CCCC(C)C)[C@@]4(C)CC[C@@H]32)C1)C(N)=O)C(C)C)C(C)C [Pep#9, Tyr-Pro-Tyr-Phe-Ile-Pro-DLys-Gly-DLys-Gly-Glu-Val-Asn-Sta-Val-Ala-Glu-DPro-Lys(Chol'ester’)-NH2]

kon ([3]; BACE1 surface, 18 °C, pH 4.5): 1.1–1.3·10^5 1/Ms
Selectivity for BACE1 ([3]; ratio KD(BACE2)/KD(BACE1)): > 15 ^a
Molecule: CC[C@H](C)[C@H](NC(=O)[C@H](Cc1ccccc1)NC(=O)[C@H](Cc1ccc(O)cc1)NC(=O)[C@@H]1CCCN1C(=O)[C@@H](N)Cc1ccc(O)cc1)C(=O)N1CCC[C@H]1C(=O)N[C@H](CCCCN)C(=O)NCC(=O)N[C@H](CCCCN)C(=O)NCC(=O)N[C@@H](CCC(=O)O)C(=O)N[C@H](C(=O)N[C@@H](CC(N)=O)C(=O)N[C@@H](CC(C)C)[C@@H](O)CC(=O)N[C@H](C(=O)N[C@@H](C)C(=O)N[C@@H](CCC(=O)O)C(=O)N1CCC[C@@H]1C(N)=O)C(C)C)C(C)C [Pep#12, Tyr-Pro-Tyr-Phe-Ile-Pro-DLys-Gly-DLys-Gly-Glu-Val-Asn-Sta-Val-Ala-Glu-DPro-NH2]

Aβ40 production inhibition in HEK293 APP cells [1]: blocked production of Aβ40
Molecule: CC[C@H](C)[C@H](NC(=O)[C@H](Cc1ccccc1)NC(=O)[C@H](Cc1ccc(O)cc1)NC(=O)[C@@H]1CCCN1C(=O)[C@H](Cc1ccc(O)cc1)NC(=O)CNC(=O)CNC(=O)CN)C(=O)N1CCC[C@H]1C(=O)N[C@H](CCCCN)C(=O)NCC(=O)N[C@H](CCCCN)C(=O)NCC(=O)N[C@@H](CCC(=O)O)C(=O)N[C@H](C(=O)N[C@@H](CC(N)=O)C(=O)N[C@@H](CC(C)C)[C@@H](O)CC(=O)N[C@H](C(=O)N[C@@H](C)C(=O)N[C@@H](CCC(=O)O)C(=O)N1CCC[C@@H]1C(=O)N[C@@H](CCCCNC(=O)CCC(=O)O[C@H]1CC[C@@]2(C)C(=CC[C@H]3[C@@H]4CC[C@H]([C@H](C)CCCC(C)C)[C@@]4(C)CC[C@@H]32)C1)C(N)=O)C(C)C)C(C)C [Pep#14, Gly-Gly-Gly-Tyr-Pro-Tyr-Phe-Ile-Pro-DLys-Gly-DLys-Gly-Glu-Val-Asn-Sta-Val-Ala-Glu-DPro-Lys(Chol'ester’)-NH2] (H-GGGYPYFIP[dK]G[dK]GEVN[Sta]VAE[dP]K(Succinyl(4-O-cholesteryl))-NH2; N-terminus assumed)
Aβ production inhibition in human stem-cell derived neurons [4]: able to reduce the Aβ production
Plasma Aβ40 inhibition ([5]; 0.003-3 mg/kg i.v., uncoupled peptides): Dose-dependent inhibition
Plasma Aβ level reduction ([5]; 3 mg/kg i.v., uncoupled peptide): 51%

Aβ40 production inhibition in HEK293 APP cells [1]: blocked production of Aβ40
Molecule: CC[C@H](C)[C@H](NC(=O)[C@H](Cc1ccccc1)NC(=O)[C@H](Cc1ccc(O)cc1)NC(=O)[C@@H]1CCCN1C(=O)[C@H](Cc1ccc(O)cc1)NC(=O)CNC(=O)CNC(=O)CN)C(=O)N1CCC[C@H]1C(=O)N[C@H](CCCCN)C(=O)NCC(=O)N[C@H](CCCCN)C(=O)NCC(=O)N[C@@H](CCC(=O)O)C(=O)N[C@H](C(=O)N[C@@H](CC(N)=O)C(=O)N[C@@H](CC(C)C)[C@@H](O)CC(=O)N[C@H](C(=O)N[C@@H](C)C(=O)N[C@@H](CCC(=O)O)C(=O)N1CCC[C@@H]1C(N)=O)C(C)C)C(C)C [Pep#16, Gly-Gly-Gly-Tyr-Pro-Tyr-Phe-Ile-Pro-DLys-Gly-DLys-Gly-Glu-Val-Asn-Sta-Val-Ala-Glu-DPro-NH2] (H-GGGYPYFIP[dK]G[dK]GEVN[Sta]VAE[dP]-NH2; N-terminus assumed)
Aβ production inhibition in human stem-cell derived neurons [4]: able to reduce the Aβ production
